Like-named read-outs stand apart in the source and are kept apart here.
Tests used:
[1] = cited from earlier work
Safety evaluation = format: in vivo, human; conditions: for subjects who experienced AEs: six subjects
In short: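 Subjects were housed from Day −1 to Day 3 of each crossover period. Each period included serum chemistry, hematology, urinalysis, vital signs and 12-lead ECG. Adverse events were monitored through the treatment phase and at follow-up 7–14 days after the last dose.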

[2] = format: in vivo, human; conditions: for AUC(0–∞), ratio of geometric least-squares means (90% confidence interval) / C24, ratio of geometric least-squares means (90% confidence interval) / Cmax, ratio of geometric least-squares means (90% confidence interval) / reduction of plasma dolutegravir AUC(0–∞) / reduction of plasma dolutegravir C24 / reduction of plasma dolutegravir Cmax: fasted; for Tmax: human, plasma, oral, median (range)
In short: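 Healthy adults were randomized to 2 cohorts of 4 treatments: test compound 50 mg single dose fasted, then with calcium supplement (1,200 mg) or iron supplement (324 mg) fasted, with a ~30% fat meal, or 2 h before the supplement fasted. Washout was ≥7 days. K2EDTA plasma was sampled predose to 48 h. Noncompartmental parameters were log-transformed and fitted by mixed model, giving geometric LS mean ratios with 90% CI.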

[3] = in the absence of added supplement; cited from earlier work
[4] = Maalox 2 hours after dolutegravir administration
[5] = concurrent administration of Maximum Strength Maalox, fasted
[6] = Dolutegravir 2 h prior + CC, fasted vs. dolutegravir alone
[7] = Dolutegravir 2 h prior + FF, fasted vs. dolutegravir alone
[8] = Dolutegravir + CC, fasted vs. dolutegravir alone
[9] = Dolutegravir + CC, fed vs. dolutegravir + CC
[10] = Dolutegravir + CC, fed vs. dolutegravir alone
[11] = Dolutegravir + FF, fasted vs. dolutegravir alone
[12] = Dolutegravir + FF, fed vs. dolutegravir + FF
[13] = Dolutegravir + FF, fed vs. dolutegravir alone
[14] = co-administered with calcium carbonate 1,200 mg
[15] = co-administered with ferrous fumarate 324 mg

Compound: C[C@@H]1CCO[C@H]2Cn3cc(C(=O)NCc4ccc(F)cc4F)c(=O)c(O)c3C(=O)N12 [Dolutegravir]
- decrease of dolutegravir mean AUC [1, 4]: 26%
- decrease of dolutegravir mean C24 [1, 4]: 30%
- decrease of dolutegravir mean Cmax [1, 4]: 18%
- effect of omeprazole on dolutegravir exposure ([1]; clinical study in humans): no effect
- decrease of dolutegravir mean AUC [1, 5]: 74%
- decrease of dolutegravir mean C24 [1, 5]: 74%
- decrease of dolutegravir mean Cmax [1, 5]: 72%
- subjects who experienced AEs (Safety evaluation; Cohort 1 (calcium carbonate)): 50%
- subjects who experienced AEs (Safety evaluation; Cohort 2 (ferrous fumarate)): 50%
- severity of all adverse events (Safety evaluation; both cohorts): Grade 1
- changes in mean or median hematology or clinical chemistry values (Safety evaluation; human, in vivo): No consistent, treatment-related, or clinically significant changes
- changes in vital signs or ECGs (Safety evaluation; human, in vivo): No clinically significant changes
- AUC(0–∞), ratio of geometric least-squares means (90% confidence interval) [2, 6]: 0.94 (0.72, 1.23)
- C24, ratio of geometric least-squares means (90% confidence interval) [2, 6]: 0.90 (0.68, 1.19)
- Cmax, ratio of geometric least-squares means (90% confidence interval) [2, 6]: 1.00 (0.78, 1.29)
- AUC(0–∞), ratio of geometric least-squares means (90% confidence interval) [2, 7]: 0.95 (0.77, 1.15)
- C24, ratio of geometric least-squares means (90% confidence interval) [2, 7]: 0.92 (0.74, 1.13)
- Cmax, ratio of geometric least-squares means (90% confidence interval) [2, 7]: 0.99 (0.81, 1.21)
- AUC(0–∞), ratio of geometric least-squares means (90% confidence interval) [2, 8]: 0.61 (0.47, 0.80)
- C24, ratio of geometric least-squares means (90% confidence interval) [2, 8]: 0.61 (0.47, 0.80)
- Cmax, ratio of geometric least-squares means (90% confidence interval) [2, 8]: 0.63 (0.50, 0.81)
- AUC(0–∞), ratio of geometric least-squares means (90% confidence interval) [2, 9]: 1.78 (1.36, 2.33)
- C24, ratio of geometric least-squares means (90% confidence interval) [2, 9]: 1.76 (1.33, 2.33)
- Cmax, ratio of geometric least-squares means (90% confidence interval) [2, 9]: 1.70 (1.32, 2.18)
- AUC(0–∞), ratio of geometric least-squares means (90% confidence interval) [2, 10]: 1.09 (0.84, 1.43)
- C24, ratio of geometric least-squares means (90% confidence interval) [2, 10]: 1.08 (0.81, 1.42)
- Cmax, ratio of geometric least-squares means (90% confidence interval) [2, 10]: 1.07 (0.83, 1.38)
- AUC(0–∞), ratio of geometric least-squares means (90% confidence interval) [2, 11]: 0.46 (0.38, 0.56)
- C24, ratio of geometric least-squares means (90% confidence interval) [2, 11]: 0.44 (0.36, 0.54)
- Cmax, ratio of geometric least-squares means (90% confidence interval) [2, 11]: 0.43 (0.35, 0.52)
- AUC(0–∞), ratio of geometric least-squares means (90% confidence interval) [2, 12]: 2.14 (1.76, 2.61)
- C24, ratio of geometric least-squares means (90% confidence interval) [2, 12]: 2.28 (1.85, 2.81)
- Cmax, ratio of geometric least-squares means (90% confidence interval) [2, 12]: 2.41 (1.97, 2.94)
- AUC(0–∞), ratio of geometric least-squares means (90% confidence interval) [2, 13]: 0.98 (0.81, 1.20)
- C24, ratio of geometric least-squares means (90% confidence interval) [2, 13]: 1.00 (0.81, 1.23)
- Cmax, ratio of geometric least-squares means (90% confidence interval) [2, 13]: 1.03 (0.84, 1.26)
- reduction of plasma dolutegravir AUC(0–∞) [2, 14]: 39%
- reduction of plasma dolutegravir C24 [2, 14]: 39%
- reduction of plasma dolutegravir Cmax [2, 14]: 37%
- reduction of plasma dolutegravir AUC(0–∞) [2, 15]: 54%
- reduction of plasma dolutegravir C24 [2, 15]: 56%
- reduction of plasma dolutegravir Cmax [2, 15]: 57%
- plasma exposures, dose separation ([2]; dolutegravir fasted 2 hours prior to calcium carbonate or ferrous fumarate): counteracted the effect
- plasma exposures, co-administration with supplement and a meal ([2]; dolutegravir with calcium carbonate or ferrous fumarate, fed (moderate-fat meal)): counteracted the effect
- Tmax ([2]; dolutegravir 50 mg + calcium carbonate 1,200 mg, fed (moderate-fat meal), n = 11): 3 h
- Tmax ([2]; dolutegravir 50 mg + ferrous fumarate 324 mg, fed (moderate-fat meal), n = 10): 3.5 h
- increase of dolutegravir AUC by a moderate-fat meal ([2]; in the presence of calcium carbonate): 78%
- increase of dolutegravir AUC by a moderate-fat meal ([2]; in the presence of ferrous fumarate): 114%
- effect of co-administration on tmax of dolutegravir ([2]; with calcium carbonate or ferrous fumarate): no effect
- increase of dolutegravir AUC by a moderate-fat meal [3]: 41%

Source: publication PMC4407950 (Journal of Clinical Pharmacology, 2014)
